Data as given in ChEMBL document CHEMBL1151226, “New bioactive prenylflavonoids and dibenzocycloheptene derivative from roots of Dendrolobium lanceolatum” (J Nat Prod, 2004).
Converted amounts (≈) assume the structure as drawn. The source made the active and inactive calls. The calls are words filed in the database; no cut-off is given here.

Tests used:
Plasmodium falciparum [1] = experiment: Antiplasmodial activity against multidrug-resistant Plasmodium falciparum K1 at 20 ug/ml as [3H]hypoxanthine uptake; format: functional, organism-based
BC = experiment: Cytotoxicity against human BC cells at 20 ug/ml; format: functional, cell-based
[2] = test system: Mycobacterium tuberculosis; experiment: Antimycobacterial activity against Mycobacterium tuberculosis H37Ra by alamar blue assay; format: functional
Method in brief: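 M. tuberculosis H37Ra tested in the Microplate Alamar Blue Assay (MABA). Isoniazid and kanamycin sulfate were the reference drugs.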

KB [3] = experiment: Cytotoxicity against human KB cells at 20 ug/ml; format: functional, cell-based
NCI-H187 [4] = experiment: Cytotoxicity against human NCI-H187 cells at 20 ug/ml; format: functional, cell-based
KB [5] = experiment: Cytotoxicity against human KB cells; format: functional, cell-based
Method in brief: (§1)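 Human epidermoid carcinoma (KB) and human breast cancer (BC) cell lines assessed by a colorimetric cytotoxicity method following Skehan and co-workers. Ellipticine was the reference substance.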

[6] = Cytotoxicity against human BC cells; format: functional, cell-based; method in brief: as §1
NCI-H187 [7] = experiment: Cytotoxicity against human NCI-H187 cells; format: functional, cell-based
Method in brief: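 Human small cell lung cancer NCI-H187 cell line, assayed by the colorimetric method of Skehan and co-workers. Ellipticine served as the reference substance.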

Plasmodium falciparum [8] = experiment: Antiplasmodial activity against multidrug-resistant Plasmodium falciparum K1 as [3H]hypoxanthine uptake; format: functional, organism-based
Method in brief: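 P. falciparum K1 (multidrug-resistant) maintained in culture by the Trager–Jensen method. Microculture radioisotope technique, with growth read as in vitro [3H]-hypoxanthine uptake by the parasites. IC50 is the concentration giving 50% reduction in parasite growth. Artemisinin was the reference standard.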

SMILES | Activity (Plasmodium falciparum [1]) | Activity (BC) | MIC [2] | Activity (KB [3]) | Activity (NCI-H187 [4]) | IC50 (KB [5]) | IC50 [6] | IC50 (NCI-H187 [7]) | IC50 (Plasmodium falciparum [8])
CC1(C)C=Cc2c(ccc3c2O[C@H](c2ccc(O)cc2)CC3)O1 | inactive | inactive | 25 µg/mL (≈ 81.1 µM) | inactive | inactive |  |  |  | 
Cc1c2ccncc2c(C)c2c1[nH]c1ccccc12 [ELLIPTECINE] |  |  |  |  |  | 0.4 µg/mL (≈ 1.62 µM) | 0.4 µg/mL (≈ 1.62 µM) | 0.4 µg/mL (≈ 1.62 µM) | 
COc1cc2c(c(CC=C(C)C)c1O)O[C@H](c1ccc(O)c(O)c1CC=C(C)C)CC2 |  | inactive | 25 µg/mL (≈ 58.9 µM) | inactive | inactive |  |  |  | 3.1 µg/mL (≈ 7.3 µM)
NNC(=O)c1ccncc1 [ISONIAZID] |  |  | 0.04 µg/mL (≈ 0.292 µM) |  |  |  |  |  | 
COc1ccc([C@@H]2CC(=O)c3c(O)cc(O)c(CC=C(C)C)c3O2)c(CC=C(C)C)c1O |  | inactive | 12.5 µg/mL (≈ 28.5 µM) | inactive |  |  |  | 8.1 µg/mL (≈ 18.5 µM) | 3.3 µg/mL (≈ 7.53 µM)
COc1cc2c(cc1O)-c1cc(O)c(OC)c(OC)c1C=CC2 | inactive | inactive | 50 µg/mL (≈ 159 µM) | inactive | inactive |  |  |  | 
C[C@@H]1CC[C@H]2[C@@H](C)C(=O)O[C@@H]3O[C@@]4(C)CC[C@@H]1[C@]32OO4 [ARTEMISININ] |  |  |  |  |  |  |  |  | 0.001 µg/mL (≈ 0.00354 µM)
CC(C)=CCc1c([C@@H]2CC(=O)c3c(O)cc(O)c(CC=C(C)C)c3O2)cc2c(c1O)OC(C)(C)C=C2 |  |  | 6.3 µg/mL (≈ 12.8 µM) |  |  | 1.2 µg/mL (≈ 2.45 µM) | 1.7 µg/mL (≈ 3.47 µM) | 0.6 µg/mL (≈ 1.22 µM) | 2.6 µg/mL (≈ 5.3 µM)
NC[C@H]1O[C@H](O[C@H]2[C@H](O)[C@@H](O[C@H]3O[C@H](CO)[C@@H](O)[C@H](N)[C@H]3O)[C@H](N)C[C@@H]2N)[C@H](O)[C@@H](O)[C@@H]1O.O=S(=O)(O)O [KANAMYCIN SULFATE] |  |  | 2 µg/mL |  |  |  |  |  | 
